The structures appear in SMILES notation. Active and inactive are the calls of the source. The rule behind the calls is not given here.

A word on the IC50: it is the concentration that inhibits the measured activity by half. Read a high IC50 as a need for much substance.

The species named for experiment [1] is Rattus norvegicus. Nature of the experiment: (§1) Inhibition of ALR2 in Sprague-Dawley rat lens by spectrophotometry. The conditions noted are these: Lens of camera-type eye. The format is tissue-based. An outline of the steps: (§2)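 Rat lens extract, ammonium sulfate fractionated and dialyzed. 30 °C, 0.1 M sodium phosphate pH 6.2 with 0.25 mL 10 mM D,L-glyceraldehyde and 0.25 mL 0.104 mM NADPH in 1 mL total. Preincubated 10 min without substrate, then read 5 min at 340 nm against a substrate-free blank. Screened at 10^-4 M, then 10^-5 to 10^-8 M. IC50 by linear regression of log-dose curve, ≥4 concentrations.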

Experiment [2] is filed under the species Rattus norvegicus. The experiment is described as follows: Inhibition of ALR2 in Sprague-Dawley rat lens at >100 uM by spectrophotometry. The format is tissue-based. The conditions noted are these: Lens of camera-type eye. An outline of the steps: as §2
A short description of experiment [3]: as §1. The format is tissue-based, Lens of camera-type eye. An outline of the steps:
as §2

The nature of experiment [4]: Inhibition of ALR1 in Sprague-Dawley rat kidney by spectrophotometry. In kind it is tissue-based. An outline of the steps:
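Rat kidney enzyme from 3 vol 10 mM sodium phosphate pH 7.2 homogenate (0.25 M sucrose, EDTA, β-mercaptoethanol), 40-75% ammonium sulfate cut, dialyzed. 37 °C, 0.25 mL 20 mM sodium D-glucuronate, 0.25 mL 0.12 mM NADPH, 0.1 M phosphate pH 7.2, 1 mL total. NADPH oxidation followed at 340 nm against a substrate-free blank.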

Experiment [5] deals with Rattus norvegicus. The experiment is described as follows: Prevention of cataract development in severely galactosemic Sprague-Dawley Albino rat administered four timely daily as 3% eye-drop solution in precorneal region for 21 days. In kind it is functional, organism-based. Put shortly: (§3)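 Sprague-Dawley rats, 45-55 g, on 50% D-galactose chow, 15 per group. Both eyes dosed four times daily with 3% eye-drops or vehicle, starting one day before the diet switch. Lenses examined by slit-lamp after 1% atropine dilation at baseline and days 6, 8, 10, 14, 21. Graded stages 0-4, animals per stage counted, Mann-Whitney U-test.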

Experiment [6] concerns Rattus norvegicus. Nature of the experiment: Prevention of cataract development in severely galactosemic Sprague-Dawley Albino rat assessed as lens opacification administered four timely daily as 3% eye-drop solution in precorneal region for 21 days by slit-lamp microscopy. In kind it is functional, organism-based. Conditions: Lens of camera-type eye. An outline of the steps: as §3

In experiment [7] the test system is Rattus norvegicus. Nature of the experiment: Prevention of cataract development in severely galactosemic Sprague-Dawley Albino rat assessed as lens opacification administered four timely daily as 3% eye-drop solution in precorneal region for 11 days by slit-lamp microscopy. The format is functional, organism-based. Conditions: Lens of camera-type eye.
The test system of experiment [8] is Rattus norvegicus. The experiment is described as follows: Prevention of cataract development in severely galactosemic Sprague-Dawley Albino rat assessed as lens opacification administered four timely daily as 3% eye-drop solution in precorneal region for 12 days by slit-lamp microscopy. In kind it is functional, organism-based. Conditions: Lens of camera-type eye.

Experiment [9] has as its system Rattus norvegicus. Nature of the experiment: Prevention of cataract development in severely galactosemic Sprague-Dawley Albino rat assessed as lens opacification administered four timely daily as 3% eye-drop solution in precorneal region for 13 days by slit-lamp microscopy. The format is functional, organism-based. Conditions: Lens of camera-type eye.
Experiment [10] concerns Rattus norvegicus. Nature of the experiment: Prevention of cataract development in severely galactosemic Sprague-Dawley Albino rat assessed as lens opacification administered four timely daily as 3% eye-drop solution in precorneal region for 14 days by slit-lamp microscopy. The format is functional, organism-based. Conditions: Lens of camera-type eye. An outline of the steps: as §3

Experiment [11] relates to Rattus norvegicus. The experiment is described as follows: Prevention of cataract development in severely galactosemic Sprague-Dawley Albino rat assessed as lens opacification administered four timely daily as 3% eye-drop solution in precorneal region for 15 days by slit-lamp microscopy. Conditions: Lens of camera-type eye. In kind it is functional, organism-based.
Experiment [12] relates to Rattus norvegicus. Nature of the experiment: Prevention of cataract development in severely galactosemic Sprague-Dawley Albino rat assessed as lens opacification administered four timely daily as 3% eye-drop solution in precorneal region for 16 days by slit-lamp microscopy. Conditions: Lens of camera-type eye. The format is functional, organism-based.
Experiment [13] deals with Rattus norvegicus. The experiment is described as follows: Prevention of cataract development in severely galactosemic Sprague-Dawley Albino rat assessed as lens opacification administered four timely daily as 3% eye-drop solution in precorneal region for 17 days by slit-lamp microscopy. In kind it is functional, organism-based. The conditions noted are these: Lens of camera-type eye.

The subject of experiment [14] is Rattus norvegicus. The experiment is described as follows: Prevention of cataract development in severely galactosemic Sprague-Dawley Albino rat assessed as lens opacification administered four timely daily as 3% eye-drop solution in precorneal region for 18 days by slit-lamp microscopy. Conditions: Lens of camera-type eye. In kind it is functional, organism-based.

Experiment [15] concerns Rattus norvegicus. Nature of the experiment: Prevention of cataract development in severely galactosemic Sprague-Dawley Albino rat assessed as lens opacification administered four timely daily as 3% eye-drop solution in precorneal region for 19 days by slit-lamp microscopy. Conditions: Lens of camera-type eye. In kind it is functional, organism-based.
For experiment [16], the system named is Rattus norvegicus. The experiment is described as follows: Prevention of cataract development in severely galactosemic Sprague-Dawley Albino rat assessed as lens opacification administered four timely daily as 3% eye-drop solution in precorneal region for 20 days by slit-lamp microscopy. In kind it is functional, organism-based. Conditions: Lens of camera-type eye.

As to `O=C(O)Cc1coc(-c2ccccc2)n1`, the result in the experiment listed under Rattus norvegicus [1] was inactive. Also, in the experiment listed under Rattus norvegicus [2], the outcome was Active.

`O=C(O)Cc1nc(-c2ccc(Br)cc2)no1`: the IC50 in [3] is 0.69 µM; in [4], more than 10 µM.

`COc1ccc(-c2nc(CC(=O)O)co2)cc1`: the midpoint of inhibition in experiment [3], the IC50, lay at 54.8 µM.

As for `COc1ccc(-c2noc(CC(=O)O)n2)cc1`, the values for the IC50 in experiment [3] and in experiment [4] were 0.27 µM and more than 10 µM, respectively. Moreover, the result in the experiment with Rattus norvegicus [5], with Rattus norvegicus [6], in the experiment with Rattus norvegicus [7], with Rattus norvegicus [8], in the experiment with Rattus norvegicus [9] and in the experiment on Rattus norvegicus [10] was Active. Moreover, the result in the experiment with Rattus norvegicus [11], in the experiment on Rattus norvegicus [12], in the experiment on Rattus norvegicus [13] and in the experiment with Rattus norvegicus [14] was Active.

As for `O=C(O)Cc1nc(-c2cccc([N+](=O)[O-])c2)no1`, the IC50 is 0.71 µM in experiment [3] and more than 10 µM in experiment [4].

In the case of `O=C(O)Cc1nc(Cc2ccc(Cl)cc2)no1`, the IC50 in experiment [3] is 5.11 µM; in experiment [4] it was more than 10 µM.

With `O=C(O)Cc1nc(-c2ccc(Br)cc2F)no1`, the values for the IC50 in experiment [3] and in experiment [4] were 2 µM and more than 10 µM, respectively.

Take `O=C(O)Cc1nc(-c2ccc(F)cc2)no1`: the IC50 in [3] was 8.43 µM; in experiment [4], more than 10 µM.

For the molecule `Cc1ccc(-c2nc(CC(=O)O)co2)cc1`, the result in the experiment listed under Rattus norvegicus [1] was inactive. Further, in the experiment filed under Rattus norvegicus [2], the result was Active.

`O=C(O)Cc1nc(Cc2ccccc2)no1`: the results for the 50% inhibitory concentration (IC50) in [3] and in experiment [4] were 28.4 µM and more than 10 µM, respectively.

Turning to `O=C(O)Cc1nc(-c2ccc(C(F)(F)F)cc2)no1`, the 50% inhibitory concentration (IC50) in experiment [3] was 1.08 µM; in [4], more than 10 µM.

With `COc1ccc(Cc2noc(CC(=O)O)n2)cc1`, the IC50 in [3] is 8.18 µM; in experiment [4], more than 10 µM.

With `Cc1ccc(Cc2noc(CC(=O)O)n2)cc1`, the figures for the IC50 in [3] and in experiment [4] were 5.29 µM and more than 10 µM, respectively.

Turning to `O=C(O)Cc1nc(Cc2ccc(Br)cc2)no1`, the IC50 was 1.66 µM in experiment [3] and more than 10 µM in [4].

As for `O=C(O)Cc1nc(-c2ccccc2)no1`, the IC50 in experiment [3] was 3.33 µM; in [4], more than 10 µM.

Turning to `Cc1ccc(-c2noc(CC(=O)O)n2)cc1`, the IC50 in experiment [3] is 2.5 µM; in [4], more than 10 µM.

Turning to `COc1ccc2c(C(=S)N(C)CC(=O)O)cccc2c1C(F)(F)F` [TOLRESTAT], the 50% inhibitory concentration (IC50) is 0.05 µM in experiment [3] and more than 10 µM in experiment [4]. Moreover, the result with Rattus norvegicus [6], in the experiment with Rattus norvegicus [7], in the experiment on Rattus norvegicus [8], with Rattus norvegicus [9], in the experiment with Rattus norvegicus [10] and in the experiment with Rattus norvegicus [11] was Active. The result in the experiment with Rattus norvegicus [12], in the experiment on Rattus norvegicus [13], with Rattus norvegicus [14], in the experiment with Rattus norvegicus [15] and with Rattus norvegicus [16] was Active.

As for `O=C(O)Cc1nc(Cc2cccc([N+](=O)[O-])c2)no1`, the 50% inhibitory concentration (IC50) in experiment [3] was 0.3 µM; in experiment [4], more than 10 µM.

`O=C(O)Cc1nc(-c2ccc(Cl)cc2)no1`: the 50% inhibitory concentration (IC50) in [3] was 3.95 µM; in experiment [4] it was more than 10 µM.

For `O=C(O)Cc1nc(Cc2ccc(F)cc2)no1`, the IC50 was 21.7 µM in experiment [3] and more than 10 µM in [4].

Take `O=C(O)Cc1nc(Cc2ccc(C(F)(F)F)cc2)no1`: the IC50 was 6.3 µM in [3] and more than 10 µM in experiment [4].

Regarding `O=C(O)Cc1coc(-c2ccc(F)cc2)n1`, the result in the experiment filed under Rattus norvegicus [1] was inactive. Further, the outcome in the experiment listed under Rattus norvegicus [2] was Active.

With `O=C(O)Cc1nc(Cc2ccc(Br)cc2F)no1`, the IC50 was 0.36 µM in experiment [3] and more than 10 µM in [4].

These data come from ChEMBL document CHEMBL1150328, “Acetic acid aldose reductase inhibitors bearing a five-membered heterocyclic core with potent topical activity in a visual impairment rat model” (J Med Chem, 2008).
